Test results reported in article PMC6404779 (Nature medicine, 2018).

Legend:
[1] = tested on: BRAF V600E monomer; settings: cited from earlier work
[2] = tested on: first site of RAF dimers; settings: cited from earlier work
[3] = tested on: second site of RAF dimers; settings: read-out: IC50 of binding to the second site of RAF dimers; cited from earlier work
[4] = tested on: RAF-null MEFs expressing ARAF; test: ERK signaling in RAF-null MEFs expressing one RAF isoform; format: cell-based, Mouse; settings: 1hr
Outline: (§1)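 RAF-less MEFs came from Araflox/lox;Braflox/lox;Craflox/lox;RERT ert/ert MEFs. Doxycycline-inducible wild-type ARAF, BRAF or CRAF was transduced retrovirally without 4-OHT and selected with puromycin/hygromycin. Cells were then infected with Adeno-Cre (MOI 100) and cultured in 1 uM 4-OHT plus 50 ng/ml doxycycline. GFP-positive cells were sorted after 2 weeks. Loss of endogenous RAF and induced expression were confirmed by genomic PCR and Western blot.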

[5] = tested on: RAF-null MEFs expressing BRAF; test: as above; format: cell-based, Mouse; settings: 1hr
Outline: as §1

[6] = tested on: RAF-null MEFs expressing CRAF; test: as above; format: cell-based, Mouse; settings: 1hr
Outline: as §1

[7] = tested on: A375 cells with overexpression of BRAF V600E; test: A375 xenograft with doxycycline-induced BRAF V600E overexpression; format: in vivo, nude mice; settings: vemurafenib 75mg/kg BID, PLX8394 50mg/kg BID
Outline: (§2)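 A375 cells carrying a retroviral tet-regulated BRAF V600E or NRAS Q61K construct (kept in 50 ug/ml hygromycin and 0.2 ug/ml puromycin). 5 million cells were injected s.c. into nude mice fed doxycycline food. At 100 mm3, mice stayed on doxycycline food and received vehicle, reference RAF inhibitor 75 mg/kg BID or test compound 50 mg/kg BID. Tumour size was tracked (n=5; mean±s.d.; two-tailed unpaired t-test).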

[8] = tested on: A375 cells with NRAS Q61K expression; test: A375 xenograft with doxycycline-induced NRAS Q61K; format: in vivo, nude mice; settings: vemurafenib 75mg/kg BID, PLX8394 50mg/kg BID
Outline: as §2

[9] = tested on: BRAF K601E CRC PDX tumors; test: Colorectal cancer PDX model; format: in vivo, NSG mice; settings: vemurafenib 75mg/kg BID, PLX8394 50mg/kg BID
[10] = tested on: BRAF G466V PDX tumors; test: Colorectal cancer PDX model; format: in vivo, NSG mice; settings: Cetuximab 50 mg/kg IP twice weekly, vemurafenib 75 mg/kg BID, PLX8394 50 mg/kg BID

Compound	off-rate from BRAF V600E monomers [1] [h]	IC50 ([1]; read-out: IC50 of binding to the BRAF V600E monomer) [nM]	time the drug remains bound to the other site after washout ([2]; cells pretreated 1 hour, washed out)	IC50 ([2]; read-out: IC50 of binding to first site of RAF dimers) [nM]	IC50 [3] [nM]	effect on ERK signaling, cells expressing only ARAF [4]	effect on ERK signaling, cells expressing only BRAF [5]	effect on ERK signaling, cells expressing only CRAF [6]	response of ERK signaling and tumor growth, BRAF V600E amplified [7]	response of ERK signaling and tumor growth, mutant NRAS [8]	tumor growth response, single RAF inhibitor [9]	response of ERK signaling and tumor growth [10]
COC(=O)N[C@@H](C)CNc1nccc(-c2cn(C(C)C)nc2-c2cc(Cl)cc(NS(C)(=O)=O)c2F)n1 [encorafenib]	> 24	14	up to 24 hours	14	287							
CCCS(=O)(=O)Nc1ccc(F)c(C(=O)c2c[nH]c3ncc(-c4ccc(Cl)cc4)cc23)c1F [vemurafenib, reference compound]						activated ERK signaling	activated ERK signaling	activated ERK signaling	resistance	resistance	insensitive	insensitive
